{"data": "Measurements of several laboratories", "target": "Inhibitor of nuclear factor kappa-B kinase subunit beta (IKBKB, Homo sapiens, UniProt O14920)", "Residues used in one study (O14920 1-756)": "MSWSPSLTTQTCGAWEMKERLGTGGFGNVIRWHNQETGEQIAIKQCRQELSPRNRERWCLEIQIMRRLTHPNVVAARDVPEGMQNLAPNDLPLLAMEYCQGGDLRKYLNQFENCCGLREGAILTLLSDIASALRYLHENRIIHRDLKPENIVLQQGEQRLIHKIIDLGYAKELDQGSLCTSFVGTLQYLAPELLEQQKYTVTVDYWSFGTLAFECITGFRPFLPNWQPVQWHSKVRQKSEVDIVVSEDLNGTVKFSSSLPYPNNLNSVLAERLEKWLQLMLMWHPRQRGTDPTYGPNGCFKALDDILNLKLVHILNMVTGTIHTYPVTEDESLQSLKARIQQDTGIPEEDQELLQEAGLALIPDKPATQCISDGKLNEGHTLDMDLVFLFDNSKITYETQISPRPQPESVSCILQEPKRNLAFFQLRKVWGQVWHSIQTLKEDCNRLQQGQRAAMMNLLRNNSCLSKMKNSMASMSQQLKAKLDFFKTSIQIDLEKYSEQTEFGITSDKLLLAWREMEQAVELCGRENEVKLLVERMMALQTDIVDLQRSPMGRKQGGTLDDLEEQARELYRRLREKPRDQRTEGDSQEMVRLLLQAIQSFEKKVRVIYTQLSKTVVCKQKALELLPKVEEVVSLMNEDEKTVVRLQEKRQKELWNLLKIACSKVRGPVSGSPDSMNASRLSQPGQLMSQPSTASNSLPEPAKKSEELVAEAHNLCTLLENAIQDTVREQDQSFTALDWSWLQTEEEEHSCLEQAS", "note": "Each line is one published result; the experiments were not run side by side."}
{"SMILES": "CS(=O)(=O)Nc1cccc(-c2csc(NC(=O)CSc3nc4nccnc4c(=O)n3CCc3ccccc3)n2)c1", "read-out": "enzyme activity", "mode": "inhibitor", "tested at": "10 µM", "measurement": "inhibition", "result": "4%"}
{"SMILES": "COc1cc(Nc2cnc(C#N)c(O[C@H](C)CN(C)C)n2)ncc1-c1cnn(C)c1", "read-out": "enzyme activity", "mode": "inhibitor", "method": "radiometric", "tested at": "10 µM", "measurement": "remaining activity", "result": "86%"}
{"SMILES": "O=C1c2ccccc2-c2n[nH]c3cccc1c23", "read-out": "enzyme activity", "mode": "inhibitor", "tested at": "0.5 µM", "measurement": "activity vs control", "result": "75.8%"}
{"SMILES": "CC(C)(C)c1nc2c(s1)c1nc(N)ncc1c1ccc(NS(=O)(=O)c3c(F)cccc3F)c(F)c12", "read-out": "enzyme activity", "mode": "inhibitor", "method": "radiometric", "tested at": "1 µM", "measurement": "remaining activity", "result": "79%"}
{"SMILES": "CCS(=O)(=O)c1cc2cc(C[C@](O)(CC(C)(C)c3ccc(F)cc3C(N)=O)C(F)(F)F)[nH]c2cn1", "read-out": "cell-free assay", "method": "competition with immobilised ligand", "tested at": "1 µM", "measurement": "remaining binding", "result": "91%"}
{"SMILES": "Cc1ccc(NC(=O)c2ccc(CN3CCN(C)CC3)cc2)cc1Nc1nc(-c2cccnc2)cs1", "read-out": "cell-free assay", "tested at": "0.5 µM", "measurement": "remaining signal", "result": "97.8%"}
{"SMILES": "CNC(=O)c1cc(Oc2ccc(NC(=O)Nc3ccc(Cl)c(C(F)(F)F)c3)cc2)ccn1", "read-out": "enzyme activity", "mode": "inhibitor", "tested at": "0.3 µM", "measurement": "inhibition", "result": "-5%"}
{"SMILES": "CN1CCC2(CC1)NC(=O)c1c(c3ccc(Cl)c(Cl)c3n1C)C2C#N (racemic)", "read-out": "thermal stability", "method": "DSF", "tested at": "10 µM", "measurement": "ΔTm", "result": "-0.2 °C"}
{"SMILES": "COc1cc(/C=C/C(=O)CC(=O)/C=C/c2ccc(O)c(OC)c2)ccc1O", "read-out": "enzyme activity", "mode": "inhibitor", "tested at": "1 µM", "measurement": "activity vs control", "result": "69%"}
{"SMILES": "CCOCCn1cc(C(=O)Nc2ccc(-n3nc(-c4cccnc4)cc3C(F)(F)F)cn2)ccc1=O", "read-out": "cell-free assay", "method": "competition with immobilised ligand", "tested at": "1 µM", "measurement": "remaining binding", "result": "100%"}
{"SMILES": "COc1cc2ncnc(Nc3ccc(Oc4ccccc4)cc3C)c2cc1OC", "read-out": "enzyme activity", "mode": "inhibitor", "tested at": "1 µM", "measurement": "inhibition", "result": "1%"}
{"SMILES": "CC(C)(C)C(=O)c1sc(NC2CCCCC2)nc1N", "read-out": "enzyme activity", "mode": "inhibitor", "tested at": "10 µM", "measurement": "remaining activity", "result": "99%"}
{"SMILES": "O=C(Nc1cnn(-c2csc(C(=O)NC3COC3)c2)c1)Nc1c(F)cccc1Cl", "read-out": "enzyme activity", "mode": "inhibitor", "tested at": "5 µM", "measurement": "remaining activity", "result": "94.7%"}
{"SMILES": "COc1cc2ncnc(Nc3ccc(F)c(Cl)c3)c2cc1OCCCN1CCOCC1", "read-out": "cell-free assay", "tested at": "0.5 µM", "measurement": "remaining signal", "result": "86.5%"}
{"SMILES": "NS(=O)(=O)c1cc(NC(=O)C2(c3ccccc3Cl)CC2)ccc1Oc1cccc(Cl)c1", "read-out": "cell-free assay", "method": "competition with immobilised ligand", "tested at": "1 µM", "measurement": "remaining binding", "result": "70%"}
{"SMILES": "Cn1c2c(Cl)c(Cl)ccc2c2cn[nH]c(=O)c21", "read-out": "thermal stability", "method": "DSF", "tested at": "10 µM", "measurement": "ΔTm", "result": "-0.1 °C"}
{"SMILES": "O=C(NCCCC1CCCCC1)c1ccc(CNC(=O)c2cnn(-c3ccccc3)c2C(F)(F)F)cc1", "read-out": "cell-free assay", "method": "competition with immobilised ligand", "tested at": "0.1 µM", "measurement": "remaining binding", "result": "100%"}
{"SMILES": "CCCCNc1ncc2c(-c3ccc(F)cc3)nn(C[C@H]3CC[C@H](N)CC3)c2n1", "read-out": "target engagement in cells", "mode": "inhibitor", "method": "chemoproteomics", "tested at": "20 mM", "measurement": "inhibition", "result": "-14.9%"}
{"SMILES": "Cc1ccc(C(=O)Nc2ccc(CN3CCN(C)CC3)c(C(F)(F)F)c2)cc1C#Cc1cnc2cccnn12", "read-out": "enzyme activity", "mode": "inhibitor", "tested at": "23.5 nM", "measurement": "remaining activity", "result": "37%"}
{"SMILES": "Cn1c2c(Cl)c(Cl)ccc2c2cc(N)[nH]c(=O)c21", "read-out": "thermal stability", "method": "DSF", "tested at": "10 µM", "measurement": "ΔTm", "result": "-0.6 °C"}
{"SMILES": "N#CCCc1ccc2c(c1)-c1[nH]c3ccc([N+](=O)[O-])cc3c1CC(=O)N2", "read-out": "cell-free assay", "tested at": "0.5 µM", "measurement": "remaining signal", "result": "96.3%"}
{"SMILES": "c1ccc(CNc2nc(N3CCOc4ccccc43)nc3c2CCCC3)cc1", "read-out": "target engagement in cells", "mode": "inhibitor", "method": "chemoproteomics", "tested at": "20 mM", "measurement": "inhibition", "result": "-6.4%"}
{"SMILES": "O=c1c2ccccc2[nH]c(=S)n1CCN1CCC(=C(c2ccc(F)cc2)c2ccc(F)cc2)CC1", "read-out": "enzyme activity", "mode": "inhibitor", "tested at": "0.5 µM", "measurement": "remaining activity", "result": "99.5%"}
{"SMILES": "CCCS(=O)(=O)Nc1ccc(F)c(C(=O)c2c[nH]c3ncc(-c4ccc(Cl)cc4)cc23)c1F", "read-out": "enzyme activity", "mode": "inhibitor", "tested at": "1 µM", "measurement": "inhibition", "result": "< 10%"}
{"SMILES": "NS(=O)(=O)c1cc(NC(=O)Cc2ccccc2)ccc1Oc1cccc(Cl)c1", "read-out": "cell-free assay", "method": "competition with immobilised ligand", "tested at": "1 µM", "measurement": "remaining binding", "result": "91%"}
{"SMILES": "Cc1ccc(Nc2nccc(N(C)c3ccc4c(C)n(C)nc4c3)n2)cc1S(N)(=O)=O", "read-out": "enzyme activity", "mode": "inhibitor", "tested at": "0.3 µM", "measurement": "inhibition", "result": "3%"}
{"SMILES": "N#CC1(c2ccccn2)CCN(Cc2cc(C(=O)N3CCCC3)c(=O)n3ccccc23)CC1", "read-out": "cell-free assay", "method": "competition with immobilised ligand", "tested at": "1 µM", "measurement": "remaining binding", "result": "99%"}
{"SMILES": "CCN(CC)CCNC(=O)c1c(C)[nH]c(/C=C2\\C(=O)Nc3ccc(F)cc32)c1C", "read-out": "enzyme activity", "mode": "inhibitor", "tested at": "0.3 µM", "measurement": "inhibition", "result": "-1%"}
{"SMILES": "FC(F)c1nc2ccccc2n1-c1nc(N2CCOCC2)nc(N2CCOCC2)n1", "read-out": "enzyme activity", "mode": "inhibitor", "tested at": "10 µM", "measurement": "remaining activity", "result": "94%"}
{"SMILES": "CN(c1ccnc(CNc2nc(Nc3ccc4c(c3)CC(=O)N4)ncc2C(F)(F)F)n1)S(C)(=O)=O", "read-out": "cell-free assay", "method": "competition with immobilised ligand", "tested at": "1 µM", "measurement": "remaining binding", "result": "78%"}
{"SMILES": "Cn1c2c(c3ccc(Cl)c(Cl)c31)C(C#N)C1(CCCC1)NC2=O (stereo not shown)", "read-out": "thermal stability", "method": "DSF", "tested at": "10 µM", "measurement": "ΔTm", "result": "-0.7 °C"}
{"SMILES": "CC(C)(O)[C@H]1CC[C@H](Nc2ccc3ncc(-c4cccc(C(F)(F)F)c4)n3n2)CC1", "read-out": "enzyme activity", "mode": "inhibitor", "tested at": "1 µM", "measurement": "remaining activity", "result": "95.4%"}
{"SMILES": "FC(F)(F)Oc1cccc(-c2cnc3ccc(-c4ccncc4)nn23)c1", "read-out": "enzyme activity", "mode": "inhibitor", "method": "radiometric", "tested at": "5 µM", "measurement": "activity vs control", "result": "84%"}
{"SMILES": "CC1=C(C#N)[C@@H](c2ccc3[nH]nc(C)c3c2)C(C#N)=C(c2ccc(Cl)cc2)N1", "read-out": "cell-free assay", "method": "competition with immobilised ligand", "tested at": "1 µM", "measurement": "remaining binding", "result": "100%"}
{"SMILES": "Cn1c2c(c3ccc(Cl)c(Cl)c31)C(C#N)C1(CCOCC1)NC2=O (stereo not shown)", "read-out": "thermal stability", "method": "DSF", "tested at": "10 µM", "measurement": "ΔTm", "result": "-0.4 °C"}
{"SMILES": "CCN(CC)c1ccc(C2=NNC(=O)CC2C)cc1[N+](=O)[O-] (stereo not shown)", "read-out": "enzyme activity", "mode": "inhibitor", "tested at": "10 µM", "measurement": "remaining activity", "result": "97%"}
{"SMILES": "CN(C)C1CCN(CC#Cc2nn(C3CCCC3)c3nc(NCc4ccccc4)ncc23)C1 (stereo not shown)", "read-out": "enzyme activity", "mode": "inhibitor", "method": "FRET", "tested at": "1 µM", "measurement": "inhibition", "result": "1%"}
{"SMILES": "Cn1c(=O)n(-c2ccc(C(C)(C)C#N)cc2)c2c3cc(-c4cnc5ccccc5c4)ccc3ncc21", "read-out": "enzyme activity", "mode": "inhibitor", "tested at": "10 µM", "measurement": "remaining activity", "result": "92%"}
{"SMILES": "Nc1nc(Nc2ccccc2)sc1C(=O)c1c(F)cccc1F", "read-out": "enzyme activity", "mode": "inhibitor", "tested at": "10 µM", "measurement": "remaining activity", "result": "82%"}
{"SMILES": "Cc1cnc(NC2CCOCC2)nc1-n1cnc(C(=O)NC(CN)c2cc(F)cc(Cl)c2)c1 (stereo not shown)", "read-out": "enzyme activity", "mode": "inhibitor", "method": "radiometric", "tested at": "1 µM", "measurement": "remaining activity", "result": "100%"}
